A word on the IC50: it is the concentration at which inhibition is half-maximal.

The target of one assay is CDK2 (Homo sapiens, UniProt P24941). The assay is described as follows: In vitro CDK2 enzyme inhibition. Type of assay: biochemical.
A further assay relates to HepG2 cells. The assay is described as follows: MTT cytotoxicity assay, HepG2. Type of assay: cell-based. As to conditions: Homo sapiens, HepG2, 48 h, read-out: IC50 HepG2. For orientation: Tetrazolium assays rely on reduction of a dye to a coloured formazan, in cell work by metabolically active cells.
The subject of assay [1] is MCF-7 cells. The assay is described as follows: MTT cytotoxicity assay, MCF-7. Format: cell-based. The conditions noted are these: Homo sapiens, MCF7, 48 h, read-out: IC50 MCF-7.
Assay [2] concerns MCF-7 cells. Nature of the assay: Cell cycle analysis. Type of assay: cell-based, human. In outline: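 MCF-7 cells were exposed for 48 h, harvested by trypsinization and washed twice in PBS. Fixed in ice-cold 60% (w/w) ethanol at 4 °C for 12 h, then rewashed in PBS. Stained 30 min in buffer with RNase and propidium iodide. Flow cytometry gave the % of cells in G1, S and G2, with untreated MCF-7 as control.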

The test system of assay [3] is MCF-7 cells. Nature of the assay: Annexin V-FITC/PI apoptosis assay. The conditions noted are these: MCF-7, 48 h at IC50. Type of assay: cell-based, human. In outline: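 Treated MCF-7 cells for 48 h, then trypsinized and washed in PBS. Stained with annexin V-FITC plus propidium iodide at room temperature in the dark, per kit instructions, then read on a FACScan flow cytometer. Quadrants: upper left necrotic, upper right late apoptotic, lower right early apoptotic, lower left living. Untreated MCF-7 served as control.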

The next assay relates to Bax. The assay is described as follows: Bax level by ELISA in treated MCF-7 cells. Type of assay: cell-based, human.
A further assay has as its system Bcl-2. The assay is described as follows: Bcl-2 level by ELISA in treated MCF-7 cells. Type of assay: cell-based, human. A general note: An ELISA detects its analyte on a solid surface through an enzyme-linked reagent.

At CDK2, `Cc1cccc(N=Nc2c(N)nn(-c3ccccn3)c2N)c1` [Compound 2, 1-(2-Pyridinyl)-4-(3-tolyldiazenyl)-1H-pyrazole-3,5-diamine] showed an IC50 of 1.05 ± 0.2 µM.
`CC(=O)c1ccc(N=Nc2c(N)nn(-c3ccccn3)c2N)cc1` [Compound 3, 1-(4-((3,5-Diamino-1-(2-pyridinyl)-1H-pyrazol-4-yl)diazenyl)phenyl)ethan-1-one] yielded an IC50 against CDK2 of 1.2 ± 0.15 µM.
Regarding `Nc1nn(-c2ccccn2)c(N)c1N=Nc1ccc(S(=O)(=O)O)cc1` [Compound 4, 4-((3,5-Diamino-1-(2-pyridinyl)-1H-pyrazol-4-yl)diazenyl)benzenesulfonic acid], the IC50 at CDK2 was 0.75 ± 0.05 µM; with HepG2 cells, 53.8 ± 3.2 µM; in the assay with MCF-7 cells [1], 48.7 ± 2.8 µM.
For `Nc1nn(-c2ccccn2)c(N)c1N=Nc1ccc(C(=O)O)c(O)c1` [Compound 5, 4-((3,5-Diamino-1-(2-pyridinyl)-1H-pyrazol-4-yl)diazenyl)-2-hydroxybenzoic acid], the “CDK2 inhibitory activity relative to roscovitine” value at CDK2 is listed as 2 fold. Also, the IC50 against CDK2 turned out to be 0.56 ± 0.03 µM; in the assay with HepG2 cells it was 13.1 ± 1.1 µM; in the assay on MCF-7 cells [1] it was 8.03 ± 0.6 µM. The “fold increase in S phase in comparison to control” value in the assay on MCF-7 cells [2] (MCF-7) came to 1.2 fold. The “% S” value in the assay with MCF-7 cells [2] (MCF-7, 48 h at its IC50, control 35.52) is listed as 41.02%. Further, in the assay on MCF-7 cells [2] (MCF-7, 48 h at its IC50, control 38.02), the “% G1” value was 11.98%. Besides, the Late apoptosis in the assay on MCF-7 cells [3] (control 0.04) worked out at 8.10%. In the assay on MCF-7 cells [3] (control 0.18), the Necrosis was found to be 0.02%. Also, the Early apoptosis in the assay on MCF-7 cells [3] (control 0.43) is 71.1%. Besides, the “Total (apoptosis/necrosis)” value in the assay with MCF-7 cells [3] (control 0.65) was 79.22. For the same compound, the “Bax/Bcl-2 ratio in comparison with control” value in the assay on Bax was “approximately 20 fold”. In addition, the Bax in the assay on Bax (control 57.22 ± 0.9) was determined as 369.15 ± 0.7 pg/mL. Moreover, the “Bax FLD” value in the assay with Bax (relative to control = 1) is given as 6.45 fold. The “decrease of anti-apoptotic Bcl-2 level in comparison with control” value in the assay with Bcl-2 was 3 fold. In addition, the Bcl-2 with Bcl-2 (control 5.31 ± 0.5) stood at 1.72 ± 0.08 ng/mL. For the same compound, the “Bcl-2 FLD” value in the assay on Bcl-2 (relative to control = 1) is recorded as 0.3.
Regarding `NC(N)=NS(=O)(=O)c1ccc(N=Nc2c(N)nn(-c3ccccn3)c2N)cc1` [Compound 6, 4-((3,5-Diamino-1-(2-pyridinyl)-1H-pyrazol-4-yl)diazenyl)-N-(diaminomethylene)benzenesulfonamide], the “CDK2 inhibitory activity relative to roscovitine” value at CDK2 is given as 2 fold. Besides, the IC50 worked out at 0.46 ± 0.02 µM against CDK2, 22.8 ± 1.5 µM in the assay on HepG2 cells and 26.1 ± 1.7 µM in the assay with MCF-7 cells [1].
Turning to `Nc1nn(-c2ccccn2)c(N)c1N=Nc1ccc(N=Nc2ccccc2)cc1` [Compound 7, 4-((4-(Phenyldiazenyl)phenyl)diazenyl)-1-(2-pyridinyl)-1H-pyrazole-3,5-diamine], the IC50 on CDK2 turned out to be 0.77 ± 0.05 µM; in the assay with HepG2 cells it was 67.1 ± 3.5 µM; with MCF-7 cells [1], 35.1 ± 2.2 µM.
Take `Nc1nn(-c2ccccn2)c(N)c1N=Nc1cc(Cl)c(Cl)cc1Cl` [Compound 8, 1-(2-Pyridinyl)-4-((2,4,5-trichlorophenyl)diazenyl)-1H-pyrazole-3,5-diamine]: the IC50 on CDK2 was 1.46 ± 0.5 µM.
Regarding `Nc1nn(-c2ccccn2)c(N)c1N=Nc1cccc([N+](=O)[O-])c1` [Compound 9, 4-((3-Nitrophenyl)diazenyl)-1-(2-pyridinyl)-1H-pyrazole-3,5-diamine], half-maximal inhibition against CDK2 (IC50) was put at 1.5 ± 0.7 µM.
On to `COc1ccc(N=Nc2c(N)nn(-c3ccccn3)c2N)cc1` [Compound 10, 4-((4-Methoxyphenyl)diazenyl)-1-(2-pyridinyl)-1H-pyrazole-3,5-diamine], for which the results for the IC50 on CDK2, with HepG2 cells and with MCF-7 cells [1] were 0.85 ± 0.05 µM, 41.6 ± 2.4 µM and 15.4 ± 1.2 µM, respectively.
Regarding `Nc1nn(-c2ccccn2)c(N)c1N=Nc1ccccc1Cl` [Compound 11, 4-((2-Chlorophenyl)diazenyl)-1-(2-pyridinyl)-1H-pyrazole-3,5-diamine], on CDK2, the “CDK2 inhibitory activity relative to roscovitine” value was 2 fold. Also, the IC50 on CDK2 was determined as 0.45 ± 0.02 µM; in the assay with HepG2 cells, 74.2 ± 3.8 µM; with MCF-7 cells [1], 61.8 ± 3.4 µM.
`Nc1nn(-c2ccccn2)c(N)c1N=Nc1nccs1` [Compound 12, 1-(Pyridin-2-yl)-4-(thiazol-2-yldiazenyl)-1H-pyrazole-3,5-diamine] gave an IC50 against CDK2 of 1.24 ± 0.85 µM.
Consider `COc1cccc2c1C(=O)c1c(O)c3c(c(O)c1C2=O)C[C@@](O)(C(=O)CO)C[C@@H]3O[C@H]1C[C@H](N)[C@H](O)[C@H](C)O1` [DOX, doxorubicin, reference compound], for which, in the assay with HepG2 cells, the IC50 is 4.5 ± 0.2 µM.

The values above are taken from PMC12650307 (RSC Advances, 2025).
